According to ChEMBL document CHEMBL1154569, “Scalarane and homoscalarane compounds from the nudibranchs Glossodoris sedna and Glossodoris dalli: chemical and biological properties” (J Nat Prod, 2000):
Activity calls are given as the source filed them. The calls are words filed in the database; no cut-off is given here.

Key:
[1] = Inhibition of cytosolic PLA2
Outline: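 Measured in RBL-2H3 cells stimulated with ionomycin.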

Gambusia affinis = test: Ichthyotoxicity against Gambusia affinis at 0.1 ppm

| Structure (SMILES) | Activity [1] | IC50 [1] | Activity (Gambusia affinis) |
| --- | --- | --- | --- |
| CC(=O)O[C@H]1C[C@@H]2[C@@]3(C)CCCC(C)(C)[C@@H]3CC[C@@]2(C)[C@@H]2CC=C3CO[C@@H](O)[C@@H]3[C@@]12C | inactive |  | inactive |
| CC(=O)O[C@H]1C[C@@H]2[C@@]3(C)CCCC(C)(C)[C@@H]3CC[C@@]2(C)[C@@H]2CC=C(C=O)[C@H](C=O)[C@@]12C [SCALARADIAL] |  | 0.6 µM | Active |
| CC(=O)O[C@@H]1C[C@@H]2[C@@]3(C)CCCC(C)(C)[C@@H]3CC[C@@]2(C)[C@@H]2CC=C3CO[C@@H](O)[C@@H]3[C@@]12C | inactive |  | inactive |
| C[C@@H]1O[C@@H](O)[C@H]2C1=CC[C@H]1[C@]3(C)CC[C@H]4C(C)(C)CCC[C@]4(C)[C@H]3C[C@@H](O)[C@]21C | inactive |  | inactive |

Continued, in another order:

| Activity [1] | IC50 [1] | Structure (SMILES) | Activity (Gambusia affinis) |
| --- | --- | --- | --- |
| inactive |  | CC(=O)OC[C@]12CCCC(C)(C)[C@@H]1CC[C@]1(C)[C@@H]2C[C@@H](O)[C@]2(C)[C@@H]3C(=CC[C@@H]12)[C@H](C)O[C@H]3O | inactive |
|  | 18 µM | CC(=O)OC[C@]12CCCC(C)(C)[C@@H]1CC[C@]1(C)[C@@H]2C[C@@H](O)[C@]2(C)[C@@H](C=O)C(C(C)=O)=CC[C@@H]12 |  |
